Measurements reported in ChEMBL document CHEMBL1159337, “Antitumor agents. 221.1 buceracidins A and B, two new flavanones from Bucida buceras” (J Nat Prod, 2003).
In brackets after ≈: the same amount, converted by molar mass.

Columns and labels:
[1] = tested on: A549; assay: Cytotoxicity against human A549 cells after 3 days by SRB assay; type: functional, cell-based; conditions: A549, 72 h
How it was run: (§1)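 Stock cultures were kept in RPMI-1640 with 25 mM HEPES, 0.25% sodium bicarbonate, 10% FBS and 100 µg/mL kanamycin. Freshly trypsinized cells were seeded at 1500-7500 per well with compounds diluted from DMSO stock and cultured 3 days. Cells were fixed with cold 50% TCA, stained with 0.4% SRB, and the solubilized dye was read at 562 nm. IC50 was the concentration giving a 50% absorbance reduction versus untreated cells.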

[2] = tested on: PC-3; assay: Cytotoxicity against human PC3 cells after 3 days by SRB assay; type: functional, cell-based; conditions: PC-3, 72 h; how it was run: as §1
[3] = Cytotoxicity against human U87MG cells after 3 days by SRB assay; type: functional, cell-based, U-87MG ATCC; conditions: U-87 MG, 72 h; how it was run: as §1
[4] = tested on: MCF7; assay: Cytotoxicity against human MCF7 cells after 3 days by SRB assay; type: functional, cell-based; conditions: MCF7, 72 h; how it was run: as §1
[5] = tested on: HCT-8; assay: Cytotoxicity against human HCT8 cells after 3 days by SRB assay; type: functional, cell-based; conditions: HCT-8, 72 h; how it was run: as §1
[6] = tested on: KB; assay: Cytotoxicity against human KB cells after 3 days by SRB assay; type: functional, cell-based; conditions: 72 h; how it was run: as §1
[7] = tested on: KB; assay: Cytotoxicity against human KB cells at 10 ug/ml after 3 days by SRB assay; type: functional; conditions: 72 h
[8] = tested on: SK-MEL-2; assay: Cytotoxicity against human SK-MEL-2 cells after 3 days by SRB assay; type: functional, cell-based; conditions: SK-MEL-2, 72 h; how it was run: as §1
[9] = tested on: 1A9; assay: Cytotoxicity against human 1A9 cells after 3 days by SRB assay; type: functional, cell-based; conditions: 1A9, 72 h; how it was run: as §1
[10] = Cytotoxicity against human KBVIN cells after 3 days by SRB assay; type: functional, cell-based; conditions: 72 h; how it was run: as §1

Structure (SMILES) | IC50 [1] [µg/mL] | IC50 [2] [µg/mL] | IC50 [3] [µg/mL] | IC50 [4] [µg/mL] | IC50 [5] [µg/mL] | IC50 [6] [µg/mL] | inhibition at 10 µg/mL [7] [%] | IC50 [8] [µg/mL] | IC50 [9] [µg/mL] | IC50 [10] [µg/mL]
CO[C@H]1C(=O)c2c(cc3c(c2O)C=CC(C)(C)O3)O[C@@H]1c1ccccc1O [BUCERACIDIN A] | 14.1 (≈ 38.3 µM) | 16.3 (≈ 44.2 µM) | 16.1 (≈ 43.7 µM) | 13.6 (≈ 36.9 µM) | 15.5 (≈ 42.1 µM) | > 10 | 31 | 15.6 (≈ 42.3 µM) | 14.9 (≈ 40.4 µM) | 15 (≈ 40.7 µM)
CC(C)=CCc1c2c(c(O)c3c1O[C@H](c1ccccc1)[C@@H](O)C3=O)C=CC(C)(C)O2 [MUNDULINOL] | 7.5 (≈ 18.5 µM) | 9.3 (≈ 22.9 µM) | 13 (≈ 32 µM) | 7.5 (≈ 18.5 µM) | 7 (≈ 17.2 µM) | 8.5 (≈ 20.9 µM) | – | 8.5 (≈ 20.9 µM) | 8.2 (≈ 20.2 µM) | 7.5 (≈ 18.5 µM)
CC(C)=CCc1c2c(c(O)c3c1O[C@H](c1ccccc1O)CC3=O)C=CC(C)(C)O2 [MINIMIFLORIN] | 8 (≈ 19.7 µM) | 9.8 (≈ 24.1 µM) | 11 (≈ 27.1 µM) | 7.5 (≈ 18.5 µM) | 7.2 (≈ 17.7 µM) | 7.3 (≈ 18 µM) | – | 9 (≈ 22.1 µM) | 7.6 (≈ 18.7 µM) | 7.7 (≈ 18.9 µM)
CC1(C)C=Cc2c(cc3c(c2O)C(=O)C[C@@H](c2ccccc2O)O3)O1 [BUCERACIDIN B] | 9.9 (≈ 29.3 µM) | 13 (≈ 38.4 µM) | 14.2 (≈ 42 µM) | 9.3 (≈ 27.5 µM) | 12.8 (≈ 37.8 µM) | 9.5 (≈ 28.1 µM) | – | 14 (≈ 41.4 µM) | 11.5 (≈ 34 µM) | 9.5 (≈ 28.1 µM)
CC(C)=CCc1c2c(c(O)c3c1O[C@H](c1ccccc1O)[C@@H](O)C3=O)C=CC(C)(C)O2 | 13.5 (≈ 32 µM) | 15.4 (≈ 36.5 µM) | 14.8 (≈ 35 µM) | 12.8 (≈ 30.3 µM) | 12.1 (≈ 28.6 µM) | 16.5 (≈ 39.1 µM) | – | 14.8 (≈ 35 µM) | 15 (≈ 35.5 µM) | 13.3 (≈ 31.5 µM)
CO[C@H]1C(=O)c2c(O)c3c(c(CC=C(C)C)c2O[C@@H]1c1ccccc1O)OC(C)(C)C=C3 | 7.6 (≈ 17.4 µM) | 8.4 (≈ 19.2 µM) | 8.6 (≈ 19.7 µM) | 7 (≈ 16 µM) | 7.2 (≈ 16.5 µM) | 6.5 (≈ 14.9 µM) | – | 7.8 (≈ 17.9 µM) | 7.8 (≈ 17.9 µM) | 7 (≈ 16 µM)
